ChEMBL document CHEMBL5108087, “Synthesis and biological evaluation of paeoveitol D derivatives as new melatonin receptor agonists with antidepressant activities” (RSC Med Chem, 2022)
Active and inactive are the calls of the source. The calls are words filed in the database; no cut-off is given here.

Legend:
[1] = AUC (0 to 24 hrs) in Kunming mouse at 80 mg/kg, po administered as single dose and measured upto 24 hrs; assay type: ADME, organism-based; parameters: time < 24 hrs, dose 80 mg/kg, route po; conditions: in vivo
Mus musculus [2] = experiment: Antidepressant activity in kunming mouse assessed as increase in dopamine level in thalamus at 160 mg/kg, po measured after 14 days by HPLC-ECD analysis; assay type: functional, organism-based; conditions: time 14.0 day
Procedure, shortened: (§1)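 Male Kunming mice dosed orally with vehicle or 160 mg kg−1 for 14 days, then killed by cervical dislocation. Brain regions dissected on ice, homogenized in 0.2 M perchloric acid with 0.1 mM EDTA and spun at 4 °C for 20 min. Supernatant analysed by HPLC-ECD at +0.50 V, mobile phase pH 3.0. Amounts given in ng g−1 as mean ± SEM, n = 12.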

[3] = biological target: T1, Melatonin receptor type 1A (Homo sapiens, UniProt P48039); experiment: (§2) Agonist activity at human MT1 receptor transfected in HEK293T cells co-transfected with tet-inducible luciferase reporter plasmid, pCDNA3.1(+)-CMV-betaArrestin2-tev plasmid and TANGO plasmid assessed as tango arrestin recruitment by measuring maximum activity incubated for 24 hrs by TANGO-GPCR assay based luminescence plate reader analysis relative to 2-phenylmelatonin; assay type: functional, cell-based; conditions: filed as agonist
T1 sequence (P48039 whole entry): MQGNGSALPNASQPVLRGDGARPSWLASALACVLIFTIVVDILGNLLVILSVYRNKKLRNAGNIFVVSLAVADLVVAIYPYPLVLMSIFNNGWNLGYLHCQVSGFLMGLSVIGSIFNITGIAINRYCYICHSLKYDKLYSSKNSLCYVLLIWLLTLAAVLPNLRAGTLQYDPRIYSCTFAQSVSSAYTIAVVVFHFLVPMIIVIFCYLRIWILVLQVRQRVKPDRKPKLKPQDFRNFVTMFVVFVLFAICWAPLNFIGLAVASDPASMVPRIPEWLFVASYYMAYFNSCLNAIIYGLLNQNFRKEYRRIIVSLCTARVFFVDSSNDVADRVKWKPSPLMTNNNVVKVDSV
Procedure, shortened: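 Tango arrestin recruitment: 293T cells transiently transfected with a tet-inducible luciferase reporter, CMV-βArrestin2-TEV and TANGO receptor plasmids. On day 2, replated at 20 000 cells per well on poly-L-lysine. Drug added on day 3. On day 4, luciferase reagent added for 20 min and luminescence counted. Curves fitted; data given as mean ± SD.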

[4] = biological target: T2, Melatonin receptor type 1B (Homo sapiens, UniProt P49286); experiment: Agonist activity at human MT2 receptor expressed in HEK293 cells by Fluo-8 based calcium assay; assay type: functional, cell-based
T2 sequence (P49286 whole entry): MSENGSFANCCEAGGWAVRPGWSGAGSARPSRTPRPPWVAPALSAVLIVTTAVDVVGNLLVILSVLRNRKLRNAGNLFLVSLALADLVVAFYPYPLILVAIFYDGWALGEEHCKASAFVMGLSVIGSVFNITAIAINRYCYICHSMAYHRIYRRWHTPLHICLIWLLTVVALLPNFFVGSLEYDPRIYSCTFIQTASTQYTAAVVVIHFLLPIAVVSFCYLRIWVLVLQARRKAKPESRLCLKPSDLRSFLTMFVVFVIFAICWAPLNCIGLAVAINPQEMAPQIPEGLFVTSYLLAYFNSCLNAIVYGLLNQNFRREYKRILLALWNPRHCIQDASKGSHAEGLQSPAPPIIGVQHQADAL

[5] = biological target: T1, Melatonin receptor type 1A; experiment: as §2, with “recruitment” for “recruitment by measuring maximum activity”, “analysis” for “analysis relative to 2-phenylmelatonin”; assay type: functional, cell-based
[6] = Subacute toxicity in Kunming mouse assessed as effect on heart structure at 240 mg/kg, po administered for 14 days; assay type: organism-based; conditions: in vivo, 336 h, time 14 day
Procedure, shortened: (§3)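 Subacute oral study following OECD 425. Animals randomised into two groups of six. Vehicle control received 0.5% CMC-Na orally for 14 consecutive days; the treated group received 240 mg kg−1 body weight orally for 14 consecutive days.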

Mus musculus [7] = experiment: Antidepressant activity in kunming mouse assessed as increase in dopamine level in striatum at 160 mg/kg, po measured after 14 days by HPLC-ECD analysis; assay type: functional, organism-based; conditions: time 14.0 day; procedure, shortened: as §1
Mus musculus [8] = experiment: Antidepressant activity in kunming mouse assessed as increase in dopamine level in hypothalamus at 160 mg/kg, po measured after 14 days by HPLC-ECD analysis; assay type: functional, organism-based; conditions: time 14.0 day; procedure, shortened: as §1
Mus musculus [9] = experiment: Antidepressant activity in kunming mouse assessed as increase in dopamine level in hippocampus at 160 mg/kg, po measured after 14 days by HPLC-ECD analysis; assay type: functional, organism-based; conditions: time 14.0 day; procedure, shortened: as §1
Mus musculus [10] = experiment: Antidepressant activity in kunming mouse assessed as increase in 5-HT level in thalamus at 160 mg/kg, po measured after 14 days by HPLC-ECD analysis; assay type: functional, organism-based; conditions: time 14.0 day; procedure, shortened: as §1
Mus musculus [11] = experiment: Antidepressant activity in Kunming mouse assessed as decrease in immobility time at 10 to 160 mg/kg, po administered two times at 1 hrs and 24 hrs and measured at last 4 mins of 6 mins test by forced swim test; assay type: functional, organism-based; conditions: dose 10-160 mg/kg, time 1444.0 min
Procedure, shortened: (§4)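 Male Kunming mice, 15–18 g, housed six per cage at 22 ± 1 °C on a 12 h light/dark cycle. Oral dosing 24 h and 1 h before the test. Each mouse placed in a cylinder (25 cm high, 15 cm diameter) holding 10 cm of water at 25 ± 1 °C and made to swim 6 min; immobility over the last 4 min scored by video tracking.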

[12] = Tmax in Kunming mouse at 80 mg/kg, po administered as single dose and measured upto 24 hrs; assay type: ADME, organism-based; conditions: in vivo
Mus musculus [13] = experiment: Antidepressant activity in kunming mouse assessed as decrease in 5-HIAA level in striatum at 160 mg/kg, po measured after 14 days by HPLC-ECD analysis; assay type: functional, organism-based; conditions: time 14.0 day; procedure, shortened: as §1
Mus musculus [14] = experiment: Antidepressant activity in kunming mouse assessed as increase in 5-HT level in hippocampus at 160 mg/kg, po measured after 14 days by HPLC-ECD analysis; assay type: functional, organism-based; conditions: time 14.0 day; procedure, shortened: as §1
[15] = Subacute toxicity in Kunming mouse assessed as effect on kidney structure at 240 mg/kg, po administered for 14 days; assay type: organism-based; conditions: in vivo, 336 h, time 14 day; procedure, shortened: as §3
Mus musculus [16] = experiment: Antidepressant activity in Kunming mouse assessed as decrease in immobility time at 160 mg/kg, po administered two times at 1 hrs and 24 hrs and measured at last 4 mins of 6 mins test by forced swim test relative to fluoxetine; assay type: functional; parameters: scale not given: the % may be the effect or the level left; conditions: time 1444 min, 24.07 h; procedure, shortened: as §4
Mus musculus [17] = experiment: Antidepressant activity in kunming mouse assessed as increase in dopamine level in frontal cortex at 160 mg/kg, po measured after 14 days by HPLC-ECD analysis; assay type: functional, organism-based; conditions: time 14.0 day; procedure, shortened: as §1
Mus musculus [18] = experiment: Antidepressant activity in Kunming mouse assessed as decrease in immobility time at 40 mg/kg, po and measured after 14 days by forced swim test relative to control; assay type: functional; parameters: scale not given: the % may be the effect or the level left; conditions: time 14 day
Procedure, shortened: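 Male Kunming mice, 15–18 g, given the test compound orally for 14 days. Forced swim then done in a cylinder 25 cm high and 15 cm in diameter, water 10 cm deep at 25 ± 1 °C. Swim lasted 6 min and immobility over the final 4 min was video-scored against the vehicle group.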

Mus musculus [19] = experiment: Antidepressant activity in kunming mouse assessed as increase in 5-HT level in frontal cortex at 160 mg/kg, po measured after 14 days by HPLC-ECD analysis; assay type: functional, organism-based; conditions: time 14.0 day; procedure, shortened: as §1
[20] = Subacute toxicity in Kunming mouse assessed as effect on spleen structure at 240 mg/kg, po administered for 14 days; assay type: organism-based; conditions: in vivo, 336 h, time 14 day; procedure, shortened: as §3
[21] = Clearance in Kunming mouse at 80 mg/kg, po administered as single dose and measured upto 24 hrs; assay type: ADME, organism-based; conditions: in vivo
[22] = Cmax in Kunming mouse at 80 mg/kg, po administered as single dose and measured upto 24 hrs; assay type: ADME, organism-based; parameters: time < 24 hrs, dose 80 mg/kg, route po; conditions: in vivo
[23] = Half-life in Kunming mouse at 80 mg/kg, po administered as single dose and measured upto 24 hrs; assay type: ADME, organism-based; conditions: in vivo

COc1cc2c(CN3CCN(C)CC3)coc2cc1C
AUC [1]: 5400 ng·h/mL
Activity (Mus musculus [2]): Active
Emax [3]: 46%
EC50 [4]: 260 µM
EC50 [5]: 21 µM
Activity [6]: Non-Toxic
Activity (Mus musculus [7]): Active
Activity (Mus musculus [8]): Active
Activity (Mus musculus [9]): Active
Activity (Mus musculus [10]): Active
Activity (Mus musculus [11]): Active
Tmax [12]: 4.98 min
Activity (Mus musculus [13]): Active
Activity (Mus musculus [14]): Active
Activity [15]: Non-Toxic
Activity (Mus musculus [16]): 29%
Activity (Mus musculus [17]): Active
Activity (Mus musculus [18]): 26%
Activity (Mus musculus [19]): Active
Activity [20]: Non-Toxic
CL/F [21]: 237 mL/min
Cmax [22]: 1340 ng/mL
half-life [23]: 5.47 h
